{"source": "paper PMC9473745", "about": "(Cell chemical biology, 2021)", "key": {"[1]": {"molecular_target": "T1, USP28 catalytic domain (Homo sapiens, UniProt Q96RU2)", "T1 sequence (Q96RU2 149-703)": "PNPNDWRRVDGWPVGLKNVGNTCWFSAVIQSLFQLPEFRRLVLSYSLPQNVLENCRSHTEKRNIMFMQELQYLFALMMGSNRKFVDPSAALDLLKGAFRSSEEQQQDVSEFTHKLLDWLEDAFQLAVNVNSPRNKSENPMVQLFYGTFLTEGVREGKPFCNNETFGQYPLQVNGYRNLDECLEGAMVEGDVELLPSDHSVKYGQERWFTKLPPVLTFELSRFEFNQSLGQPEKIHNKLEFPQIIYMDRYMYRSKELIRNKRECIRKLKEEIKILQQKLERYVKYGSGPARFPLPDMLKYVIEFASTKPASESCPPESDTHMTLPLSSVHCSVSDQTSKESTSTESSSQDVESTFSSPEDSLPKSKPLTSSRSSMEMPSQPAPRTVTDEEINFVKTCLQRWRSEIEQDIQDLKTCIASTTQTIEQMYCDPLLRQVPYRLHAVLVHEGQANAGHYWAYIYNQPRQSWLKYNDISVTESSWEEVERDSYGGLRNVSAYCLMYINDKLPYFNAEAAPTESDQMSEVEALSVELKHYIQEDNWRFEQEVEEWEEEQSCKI", "assay": "Ubiquitin rhodamine 110 kinetic assay, USP28", "type": "biochemical", "settings": "for potency relative to AZ1: USP28 IC50 compared with AZ1"}, "[2]": {"system": "USP28 in HEK293T cellular lysate", "assay": "Competitive ABPP with western blot readout for USP28", "type": "binding, human", "settings": "1 hour pre-treatment, dose-response", "in_short": "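Lysate was pre-incubated with compound or DMSO for 1 h at RT. It was then labeled with 1:1 Ub-PA/Ub-VME (2 μM final) for 30 min at RT with shaking. Samples were denatured at 95°C, run on SDS-PAGE, and immunoblotted with anti-USP28 rabbit monoclonal.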"}, "[3]": {"molecular_target": "USP7 catalytic domain (Homo sapiens, UniProt Q93009)", "sequence (Q93009 208-560)": "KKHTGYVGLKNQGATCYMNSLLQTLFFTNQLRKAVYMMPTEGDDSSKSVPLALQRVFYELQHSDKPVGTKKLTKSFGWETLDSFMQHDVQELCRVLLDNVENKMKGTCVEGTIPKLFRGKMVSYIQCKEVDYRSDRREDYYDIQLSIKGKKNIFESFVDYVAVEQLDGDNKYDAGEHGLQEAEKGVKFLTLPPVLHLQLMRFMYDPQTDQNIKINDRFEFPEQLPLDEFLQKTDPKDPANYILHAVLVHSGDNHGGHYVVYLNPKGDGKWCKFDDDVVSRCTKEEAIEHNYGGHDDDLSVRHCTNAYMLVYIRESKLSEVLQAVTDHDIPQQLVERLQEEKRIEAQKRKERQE", "assay": "Ubiquitin rhodamine 110 kinetic assay, USP7 catalytic domain", "type": "biochemical", "in_short": "(§1)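 Human DUB constructs, each N-terminally 6xHis-tagged and expressed in E. coli BL21(DE3): USP7 full length (AA 1–1102), USP7 catalytic domain (AA 208–560), USP8 catalytic domain (AA 743–1110) and USP30 catalytic domain (AA 65–517). Ub-Rho110 was then added and fluorescence (ex 485/em 535 nm) read each minute over 30 min. Initial rates were normalized to no-compound wells and fitted (variable slope) for IC50; each run at least twice, SEM.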"}, "[4]": {"system": "USP28 in HEK293T lysates", "assay": "Quantitative activity-based protein profiling", "type": "binding, human", "settings": "HEK293T lysate, 250 μM compound, Ub-PA/Ub-VME probes", "in_short": "(§2)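 HEK293T cells were lysed in NP-40/glycerol/TCEP buffer with protease and phosphatase inhibitors, and lysate was diluted to 10 mg/mL. Lysate was incubated with 250 μM test compound or DMSO for 30 min at room temperature, with a selective USP7 inhibitor as positive control. Biotin-Ub-PA and biotin-Ub-VME (1 μM each) were added for 15 min. Labelled proteins were captured on streptavidin, trypsin-digested on bead and TMT-labelled. Quantified by multidimensional LC-MS using reporter-ion protein-level values.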"}, "[5]": {"system": "native USP25 in HEK293T lysates", "assay": "Quantitative activity-based protein profiling", "type": "binding, human", "settings": "HEK293T lysate, 250 μM compound, Ub-PA/Ub-VME probes", "in_short": "as §2"}, "[6]": {"system": "other DUBs detected in cell lysate", "assay": "Quantitative activity-based protein profiling", "type": "binding, human", "settings": "HEK293T lysate, 250 μM compound, Ub-PA/Ub-VME probes", "in_short": "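Aliquots were treated with 250 μM compound or DMSO for 30 min at RT, then processed to peptides. Peptides were TFA-acidified, C18-desalted, and TMT-labeled for 1 h at RT. Peptides were mapped to unique genes, and reporter ions were aggregated into protein-level values.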"}, "[7]": {"molecular_target": "T2, USP30 catalytic domain (Homo sapiens, UniProt Q70CQ3)", "T2 sequence (Q70CQ3 65-517)": "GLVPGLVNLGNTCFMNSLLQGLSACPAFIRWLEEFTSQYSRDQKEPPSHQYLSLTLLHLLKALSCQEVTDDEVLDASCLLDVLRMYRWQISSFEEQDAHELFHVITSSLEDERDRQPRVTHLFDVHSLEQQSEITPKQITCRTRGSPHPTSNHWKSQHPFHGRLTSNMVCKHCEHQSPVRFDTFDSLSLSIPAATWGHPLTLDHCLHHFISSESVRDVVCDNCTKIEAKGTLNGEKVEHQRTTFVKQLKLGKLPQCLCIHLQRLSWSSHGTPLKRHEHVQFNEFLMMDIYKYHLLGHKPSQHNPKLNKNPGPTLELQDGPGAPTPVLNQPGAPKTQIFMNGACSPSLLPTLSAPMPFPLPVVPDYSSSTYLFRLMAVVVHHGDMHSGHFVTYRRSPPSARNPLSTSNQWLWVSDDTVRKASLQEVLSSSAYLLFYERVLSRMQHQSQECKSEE", "assay": "Ubiquitin rhodamine 110 kinetic assay, USP30", "type": "biochemical", "in_short": "as §1"}, "[8]": {"system": "full-length USP7", "assay": "Kinetic Ub-Rho assay, full-length USP7", "type": "biochemical, human", "settings": "dose-response", "in_short": "as §1"}, "[9]": {"system": "USP7", "assay": "Ub-Rho endpoint screen of spiro indolinone expansion set, USP7", "type": "biochemical, human", "settings": "8-point dose-response in triplicate", "in_short": "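Enzyme and acoustically dispensed test compound were incubated 1 h; DMSO-only wells served as neutral control. Ub-Rho110 was then added and the reaction run 10 min at room temperature without a quench. Fluorescence was read at ex 485/em 535 nm.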"}, "[10]": {"system": "USP8", "assay": "Ub-Rho endpoint screen of spiro indolinone expansion set, USP8", "type": "biochemical, human", "settings": "8-point dose-response in triplicate", "in_short": "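Enzyme and test compound were incubated 10 min; DMSO wells served as control. Ub-Rho110 was then added and the reaction run 30 min–3 h at room temperature depending on DUB. Stopped with assay buffer plus 0.2% TFA and read at ex 485/em 535 nm.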"}, "[11]": {"molecular_target": "T3, USP8 catalytic domain (Homo sapiens, UniProt P40818)", "T3 sequence (P40818 743-1110)": "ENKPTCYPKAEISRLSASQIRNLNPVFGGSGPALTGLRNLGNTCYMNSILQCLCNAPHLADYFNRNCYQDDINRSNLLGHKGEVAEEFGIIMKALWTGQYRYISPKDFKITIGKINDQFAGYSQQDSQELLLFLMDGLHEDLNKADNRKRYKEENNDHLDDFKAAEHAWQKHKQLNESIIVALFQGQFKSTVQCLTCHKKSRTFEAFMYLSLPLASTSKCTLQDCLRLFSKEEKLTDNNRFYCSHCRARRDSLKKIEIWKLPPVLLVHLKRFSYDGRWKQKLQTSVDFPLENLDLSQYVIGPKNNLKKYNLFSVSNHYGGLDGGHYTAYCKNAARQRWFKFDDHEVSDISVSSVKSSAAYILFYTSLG", "assay": "Ubiquitin rhodamine 110 kinetic assay, USP8", "type": "biochemical", "settings": "kinetic Ub-Rho assay", "in_short": "as §1"}, "[12]": {"molecular_target": "USP10 catalytic domain (Homo sapiens, UniProt Q14694)", "sequence (Q14694 376-798)": "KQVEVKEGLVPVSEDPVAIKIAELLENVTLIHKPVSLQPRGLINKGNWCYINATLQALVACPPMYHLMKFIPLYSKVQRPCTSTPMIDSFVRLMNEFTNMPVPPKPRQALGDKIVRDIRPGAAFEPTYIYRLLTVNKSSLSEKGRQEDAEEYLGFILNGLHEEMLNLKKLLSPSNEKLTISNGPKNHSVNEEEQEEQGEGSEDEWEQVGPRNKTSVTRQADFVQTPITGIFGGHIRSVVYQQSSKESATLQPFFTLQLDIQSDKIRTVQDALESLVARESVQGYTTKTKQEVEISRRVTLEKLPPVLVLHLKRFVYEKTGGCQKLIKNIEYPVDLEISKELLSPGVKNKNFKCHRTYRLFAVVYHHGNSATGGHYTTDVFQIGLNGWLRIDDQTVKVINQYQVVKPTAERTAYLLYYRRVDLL", "assay": "Ubiquitin rhodamine 110 kinetic assay, USP10", "type": "biochemical", "settings": "read-out: IC50 ± SEM, kinetic Ub-Rho assay, 12-point dose-response, mean ± SEM (n)", "in_short": "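Enzyme was the human USP10 catalytic domain (aa 376–798), N-6xHis, E. coli-expressed, purified by Ni-NTA and Superdex 200. Fluorescence (ex 485/em 535 nm) was read every minute for 30 min. Initial rates were normalized to no-compound control and fitted with a variable-slope model; runs ≥2, SEM.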"}, "[13]": {"system": "USP8", "assay": "Ubiquitin-AMC kinetic assay, USP8", "type": "biochemical, human", "settings": "dose-response", "in_short": "(§3)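 Same kinetic protocol as the Ub-Rho110 assay, with Ub-AMC as substrate. His-tagged catalytic domains were used: USP8 (AA 743–1110) and USP10 (AA 376–798). Read at ex 345/em 445 nm each minute over 30 min. IC50 came from initial rates normalized to no-compound wells and was compared with the Ub-Rho110 value.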"}, "[14]": {"system": "USP10", "assay": "Ubiquitin-AMC kinetic assay, USP10", "type": "biochemical, human", "settings": "dose-response", "in_short": "as §3"}, "[15]": {"settings": "IC50 ± SEM, USP28, catalytic domain of the human protein, kinetic Ub-Rho assay, mean ± SEM (n)"}}, "note": "Entries after “also recorded” stand apart in the source; their conditions may differ. Where two headings read alike, the source gives them in different places."}
{"smiles": "O=c1ccc(-c2noc(Cc3cccc(Cl)c3)n2)c[nH]1", "note": "[AV-11324–75, 5-(5-(3-chlorobenzyl)-1,2,4-oxadiazol-3-yl)pyridin-2(1H)-one]", "values": [{"measurement": "IC50", "setting": "[1]; [15]", "value": "176 ± 73", "unit": "nM"}, {"measurement": "blockage of USP28 labeling by covalent probe (western blot)", "setting": "[2]", "value": "good dose-dependent inhibition and prevention of probe labeling"}]}
{"smiles": "Cc1nn(-c2ccccc2)c2c1C1(C(=O)Nc3ccccc31)N1C(=N2)Sc2ccccc21", "note": "(centres unmarked) [AV-9606–27, 3-methyl-1-phenyl-1H-spiro[benzo[4,5]thiazolo[3,2-a]pyrazolo[3,4-d]pyrimidine-4,3’-indolin]-2’-one]", "values": [{"measurement": "IC50", "setting": "[3]; read-out: IC50 ± SEM, USP7, kinetic Ub-Rho assay, 12-point dose-response, mean ± SEM (n)", "value": "4680 ± 1050", "unit": "nM"}]}
{"smiles": "O=c1ccc(-c2noc(Cc3ccc(Cl)c(Cl)c3)n2)c[nH]1", "note": "[AV-9606–180, 5-(5-(3,4-dichlorobenzyl)-1,2,4-oxadiazol-3-yl)pyridin-2(1H)-one]", "values": [{"measurement": "IC50", "setting": "[1]; IC50, USP28", "value": "≤ 100", "unit": "nM"}, {"measurement": "potency relative to AZ1", "setting": "[1]", "value": "approximately 10 fold"}, {"measurement": "blockage of probe labeling of USP28", "setting": "[4]", "value": "strong inhibition of USP28"}, {"measurement": "blockage of USP28 labeling by covalent probe (western blot)", "setting": "[2]", "value": "good dose-dependent inhibition and prevention of probe labeling"}]}
{"smiles": "OCCNCc1cc(Br)ccc1OCc1ccc(F)c(C(F)(F)F)c1", "note": "[AZ1]", "values": [{"measurement": "blockage of probe labeling of USP25", "setting": "[5]", "value": "strongly blocked labeling of USP25"}, {"measurement": "blockage of probe labeling of USP28", "setting": "[4]", "value": "little impact on USP28"}, {"measurement": "activity toward other DUBs detected", "setting": "[6]", "value": "did not exhibit activity toward any other DUBs"}]}
{"smiles": "CCCc1nc2sc3c(NCCc4ccc(OC)c(OC)c4)ncnc3c2c2c1CCC2", "note": "[bin-01–07-07, N-(3,4-dimethoxyphenethyl)-4-propyl-2,3-dihydro-1H-cyclopenta[4’,5’]pyrido[3’,2’:4,5]thieno[3,2-d]pyrimidin-7-amine]", "values": [{"measurement": "IC50", "setting": "[1]; IC50, USP28", "value": "≤ 100", "unit": "nM"}, {"measurement": "IC50", "setting": "[1]; [15]", "value": "46 ± 17", "unit": "nM"}, {"measurement": "potency relative to AZ1", "setting": "[1]", "value": "approximately 10 fold"}, {"measurement": "blockage of probe labeling of USP28", "setting": "[4]", "value": "strong inhibition of USP28"}, {"measurement": "blockage of USP28 labeling by covalent probe (western blot)", "setting": "[2]", "value": "good dose-dependent inhibition and prevention of probe labeling"}]}
{"smiles": "O=C1c2ccccc2NC2(C(=O)Nc3ccc(Br)cc32)N1c1ccccc1", "note": "(centres unmarked) [AV-9606–99, 5-bromo-3’-phenyl-1’H-spiro[indoline-3,2’-quinazoline]-2,4’(3’H)-dione]", "values": [{"measurement": "IC50", "setting": "[1]; [15]", "value": "4330 ± 1080", "unit": "nM"}]}
{"smiles": "CC(C)NS(=O)(=O)c1cccc2c(NC(=O)[C@H](Cc3ccccc3)NC(=O)c3ccccc3)cccc12", "note": "[AV-11324–5, (S)-N-(1-((5-(N-isopropylsulfamoyl)naphthalen-1-yl)amino)-1-oxo-3-phenylpropan-2-yl)benzamide]", "values": [{"measurement": "IC50", "setting": "[7]", "value": "275 ± 70", "unit": "nM"}]}
{"smiles": "Cc1ccc(S(=O)(=O)N(C)C)cc1NC(=O)Cc1ccc(Cl)c(Cl)c1", "note": "[AV-9606–129, 2-(3,4-dichlorophenyl)-N-(5-(N,N-dimethylsulfamoyl)-2-methylphenyl)acetamide]", "values": [{"measurement": "IC50", "setting": "[1]; [15]", "value": "402 ± 197", "unit": "nM"}]}
{"smiles": "CC(C)c1[nH]nc2c1C1(C(=O)Nc3ccccc31)C(C#N)=C(N)O2", "note": "(centres unmarked) [AV-9606–41, 6’-amino-3’-isopropyl-2-oxo-2’H-spiro[indoline-3,4’-pyrano[2,3-c]pyrazole]-5’-carbonitrile]", "values": [{"measurement": "IC50", "setting": "[3]", "value": "3830 ± 1600", "unit": "nM"}, {"measurement": "inhibition of full-length USP7", "setting": "[8]", "value": "no inhibition of full-length protein; also recorded: no activity against a full-length protein"}, {"measurement": "activity against USP7 in expansion set screen", "setting": "[9]", "value": "active against USP7"}, {"measurement": "activity against USP8 in expansion set screen", "setting": "[10]", "value": "inactive against USP8"}]}
{"smiles": "COc1ccc(C(=O)COC(=O)c2ccccc2NS(=O)(=O)c2ccc(O)c([N+](=O)[O-])c2)cc1", "note": "[Compound Z56965384]", "values": [{"measurement": "inhibition of off-target DUB USP8", "setting": "[11]", "value": "confirmed inhibition"}, {"measurement": "IC50", "setting": "[12]", "value": "26600 ± 4690", "unit": "nM"}, {"measurement": "increase in IC50 value with Ubiquitin-AMC versus Ub-Rho", "setting": "[13]", "value": "3–10 fold"}, {"measurement": "increase in IC50 value with Ubiquitin-AMC versus Ub-Rho", "setting": "[14]", "value": "3–10 fold"}]}
